Results published in ChEMBL document CHEMBL4130504, “Discovery of new indomethacin-based analogs with potentially selective cyclooxygenase-2 inhibition and observed diminishing to PGE2 activities” (Eur J Med Chem, 2017).

Columns and labels:
Rattus norvegicus [1] = assay: In vivo inhibition of rat COX-2 assessed as decrease in plasma PGE2 level by EIA relative to control; assay type: functional
How it was run: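 Plasma from heparinized rat blood, spun at 12,000 g for 2 min, then frozen until use. PGE2 measured by competitive enzyme immunoassay with a monoclonal anti-PGE2 antibody at room temperature, read at 405 nm. Expressed as % inhibition ± SEM.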

Rattus norvegicus [2] = assay: Antiinflammatory activity in sc dosed Sprague-Dawley rat assessed as inhibition of cotton pellet-induced granuloma after 7 days; assay type: functional
How it was run: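 Adult male Sprague-Dawley rats, 120-140 g, six per group, acclimated one week. Cotton pellets (35 ± 1 mg) soaked with 0.01 mmol compound in chloroform, dried, then loaded with penicillin G/dihydrostreptomycin. Two pellets implanted subcutaneously, one per axilla, under mild anesthesia. Pellets with granuloma removed at day 7, dried 48 h at 60 °C and weighed. ED50 from dose-response at 4, 7, 10 and 15 µmol.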

Rattus norvegicus [3] = assay: Ulcerogenicity in albino rat assessed as at 30 umol/kg, po administered daily for 3 successive days in two equal doses at 0 and 12 hrs measured at 6 hrs post last dose by magnifying lens based assay relative to control; assay type: toxicity, organism-based; conditions: in vivo
How it was run: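 Male albino rats, 100-120 g, fasted 12 h, six per group. Compound given orally at 30 µmol/kg/day as two equal doses at 0 and 12 h for three days. Controls got 1% gum acacia. Killed 6 h after last dose. Stomach opened along the greater curvature, washed with cold saline and examined under a magnifying lens for hyperemia, hemorrhage, erosion or ulcer. % ulceration = ulcer-bearing animals ×100/group total.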

Rattus norvegicus [4] = assay: Antiinflammatory activity in albino rat assessed as protection against carrageenan-induced paw edema at 10 umol/kg, sc pretreated for 1 hr followed by carrageenan challenge measured after 4 hrs by plethysmometer (reference value: 0%); assay type: functional
How it was run: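 Male albino rats, 120-150 g, six per group. Compound in DMSO given subcutaneously at 10 µmol/kg 1 h before subplantar injection of 2% carrageenan in 0.9% saline. Controls got DMSO alone. Paw volume read by plethysmometer right after carrageenan and 4 h later. % protection = (Vc−Vd)×100/Vc from the 0–4 h increase. Mean ± SEM, Student's t-test.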

Cyclooxygenase = target: T1, Cyclooxygenase (Rattus norvegicus, UniProt P35355+Q63921); assay: Inhibition of rat kidney microsomal COX assessed as PGE2 level using arachidonic acid as substrate preincubated for 5 to 15 mins followed by substrate addition measured after 40 mins by radio immunoassay
T1 sequence (P35355 whole entry): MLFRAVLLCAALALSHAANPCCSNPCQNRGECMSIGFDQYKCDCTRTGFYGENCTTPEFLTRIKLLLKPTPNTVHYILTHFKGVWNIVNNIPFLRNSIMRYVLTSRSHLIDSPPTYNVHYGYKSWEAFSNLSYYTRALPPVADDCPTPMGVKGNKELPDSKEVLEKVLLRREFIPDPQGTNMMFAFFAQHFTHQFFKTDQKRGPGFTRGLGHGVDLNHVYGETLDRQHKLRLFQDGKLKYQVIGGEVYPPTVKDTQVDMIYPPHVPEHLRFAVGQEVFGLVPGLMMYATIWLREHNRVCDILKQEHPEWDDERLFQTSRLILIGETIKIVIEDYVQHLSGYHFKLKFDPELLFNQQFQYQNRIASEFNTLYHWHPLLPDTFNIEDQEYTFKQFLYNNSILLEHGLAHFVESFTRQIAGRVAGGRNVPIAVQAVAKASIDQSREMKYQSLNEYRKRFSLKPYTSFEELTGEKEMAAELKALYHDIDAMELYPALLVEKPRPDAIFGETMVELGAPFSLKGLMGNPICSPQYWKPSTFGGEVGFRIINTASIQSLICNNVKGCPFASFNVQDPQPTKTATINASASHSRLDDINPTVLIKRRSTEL
T1 sequence (Q63921 whole entry): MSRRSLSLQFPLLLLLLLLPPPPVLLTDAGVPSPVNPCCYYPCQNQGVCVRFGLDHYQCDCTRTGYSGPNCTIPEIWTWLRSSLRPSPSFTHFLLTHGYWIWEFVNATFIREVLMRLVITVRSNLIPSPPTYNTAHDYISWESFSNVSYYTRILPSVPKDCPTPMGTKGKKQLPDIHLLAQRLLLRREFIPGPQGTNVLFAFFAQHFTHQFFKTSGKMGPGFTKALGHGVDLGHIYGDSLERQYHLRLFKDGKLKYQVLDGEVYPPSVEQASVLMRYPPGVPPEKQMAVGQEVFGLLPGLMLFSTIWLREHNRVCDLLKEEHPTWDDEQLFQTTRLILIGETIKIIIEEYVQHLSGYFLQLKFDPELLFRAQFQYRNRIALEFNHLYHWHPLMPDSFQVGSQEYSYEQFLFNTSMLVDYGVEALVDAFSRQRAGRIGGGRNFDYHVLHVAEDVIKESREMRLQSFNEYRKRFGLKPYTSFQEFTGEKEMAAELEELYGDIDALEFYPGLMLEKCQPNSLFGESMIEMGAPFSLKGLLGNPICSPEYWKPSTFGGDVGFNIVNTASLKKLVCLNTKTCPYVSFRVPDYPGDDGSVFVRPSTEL

[5] = Inhibition of dog kidney microsomal COX assessed as PGE2 level using arachidonic acid as substrate preincubated for 5 to 15 mins followed by substrate addition measured after 40 mins by radio immunoassay; set-up: species or system Canis lupus familiaris
How it was run: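 Dog kidney microsomes: tissue homogenized and sonicated in phosphate buffer pH 7.1 with EDTA/PMSF, 100,000g pellet collected. Arachidonic acid added, 40 min at room temperature. Stopped with 1 N HCl, neutralized, PGE2 by radioimmunoassay. COX activity = PGE2 with arachidonic acid minus ethanol vehicle. IC50 from three separate experiments, mean ± SEM.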

Row | SMILES | IC50 (Cyclooxygenase) [nM] | IC50 [5] [nM] | inhibition (INH) (Rattus norvegicus [1]) [%] | ED50 (Rattus norvegicus [2]) [µmol] | Activity (Rattus norvegicus [3]) [%] | Activity (Rattus norvegicus [4]) [%]
1 | COc1ccc2c(c1)c(CC(=O)O)c(C)n2C(=O)c1ccc(Cl)cc1 [INDOMETHACIN] | – | – | 98.29 | 9.568 | – | –
2 | Cc1ccc(-c2cc(C(F)(F)F)nn2-c2ccc(S(N)(=O)=O)cc2)cc1 [CELECOXIB] | – | 112 | 77.25 | 86.11 | 2.11 | 96.73
3 | COc1ccc2c(c1)c1c(n2S(=O)(=O)c2ccc(Cl)cc2)CC(C)(C)CC1=O | 128 | 61 | 82.16 | 26.88 | 20.12 | 80.67
4 | CS(=O)(=O)c1ccc2c(c1)c1c(n2S(=O)(=O)c2ccc(Cl)cc2)CCCC1=O | 104 | 53 | 84.11 | 22.33 | 11.29 | 81.88
5 | COc1ccc2c(c1)c1c(n2Cc2ccc(Cl)cc2)CC(C)(C)CC1=O | 132 | 77 | 81.16 | 17.27 | 11.2 | 80.36
6 | COc1ccc2c(c1)c1c(n2C(=O)c2ccc(Cl)cc2)CC(C)(C)CC1=O | 141 | 80 | 80.24 | 28.27 | 13.18 | 79.66

Further lines, with some results ahead:

Row | IC50 (Cyclooxygenase) [nM] | IC50 [5] [nM] | SMILES | inhibition (INH) (Rattus norvegicus [1]) [%] | ED50 (Rattus norvegicus [2]) [µmol] | Activity (Rattus norvegicus [3]) [%] | Activity (Rattus norvegicus [4]) [%]
7 | 79 | 40 | CS(=O)(=O)c1ccc2c(c1)c1c(n2S(=O)(=O)c2ccc(Cl)cc2)CCCC1 | 88.2 | 18.67 | 2.9 | 85.32
8 | 56 | 39 | CS(=O)(=O)c1ccc2c(c1)c1c(n2Cc2ccc(Cl)cc2)CCCC1 | 89.43 | 14.56 | 4.48 | 87.55
9 | 48 | 34 | CS(=O)(=O)c1ccc2c(c1)c1c(n2C(=O)c2ccc(Cl)cc2)CCCC1=O | 91.29 | 12.38 | 3.28 | 88.06
10 | 116 | 56 | CS(=O)(=O)c1ccc2c(c1)c1c(n2C(=O)c2ccc(Cl)cc2)CCCC1 | 83.19 | 25.67 | 12.45 | 80.97
11 | 93 | 45 | CS(=O)(=O)c1ccc2c(c1)c1c(n2Cc2ccc(Cl)cc2)CCCC1=O | 86.39 | 19.2 | 5.4 | 83.1
